From article PMC3609577 (Diabetes, 2013)
One block for each compound: values may come before it.

Tests used:
[1] = biological target: T1, endogenous CD38 (A549 cells) (Homo sapiens, UniProt P28907); experiment: Endogenous CD38 NAD+ase activity in protein lysates from A549 cells; format: biochemical
T1 sequence (P28907 1-300): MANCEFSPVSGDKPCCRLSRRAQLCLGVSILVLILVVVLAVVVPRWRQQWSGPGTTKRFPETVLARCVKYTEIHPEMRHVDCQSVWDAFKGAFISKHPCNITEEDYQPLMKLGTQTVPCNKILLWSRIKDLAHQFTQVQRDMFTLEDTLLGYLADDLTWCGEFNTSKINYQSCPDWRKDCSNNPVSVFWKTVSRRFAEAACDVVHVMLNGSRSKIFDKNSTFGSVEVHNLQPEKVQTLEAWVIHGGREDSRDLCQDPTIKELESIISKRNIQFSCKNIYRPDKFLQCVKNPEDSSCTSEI

CD38 [2] = biological target: T2, CD38 (Mus musculus, UniProt P56528); experiment: Liver CD38 activity, NAD+ and protein readouts in high-fat diet obese mice; format: in vivo; settings: 100 mg/kg i.p. daily for 1 week vs vehicle
T2 sequence (P56528 1-304): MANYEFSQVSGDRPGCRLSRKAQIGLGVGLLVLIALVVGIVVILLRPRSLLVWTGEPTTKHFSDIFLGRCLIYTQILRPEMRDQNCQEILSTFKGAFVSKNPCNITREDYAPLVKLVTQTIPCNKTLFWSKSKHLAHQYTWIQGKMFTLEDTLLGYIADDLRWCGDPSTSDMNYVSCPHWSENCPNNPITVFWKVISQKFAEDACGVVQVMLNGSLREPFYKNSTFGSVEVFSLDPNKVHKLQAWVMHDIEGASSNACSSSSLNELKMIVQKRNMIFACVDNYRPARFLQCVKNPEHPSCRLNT
Method in brief: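 Twelve 20-week-old C57BL/6 mice were fed a high-fat diet (60% of calories from fat) ad libitum for 4 weeks, then randomised into two groups. Groups received the test compound at 100 mg/kg i.p. or DMSO vehicle once daily for 7 days while staying on the diet. Hepatic NAD+ was measured by enzymatic cycling. Liver lysates were immunoblotted with anti-acetyl-lysine and quantified as intensity-profile area; n = 3 per group.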

HepG2 cells [3] = experiment: Protein acetylation in HepG2 cells; format: cell-based, human
[4] = test system: wild-type and CD38 knockout MEFs; experiment: Intracellular NAD+ levels in wild-type and CD38 knockout MEFs; format: cell-based, mouse; settings: quercetin 50 μmol/L, 6 h; for Intracellular NAD+ levels in CD38 knockout MEFs: apigenin 25 μmol/L
atherosclerosis in mice = settings: cited from earlier work
recombinant human CD38 [5] = biological target: T3, recombinant human CD38 (Homo sapiens, UniProt P28907); experiment: In vitro CD38 ADP-ribosyl-cyclase activity; format: biochemical
T3 sequence (P28907 43-300 limits assumed): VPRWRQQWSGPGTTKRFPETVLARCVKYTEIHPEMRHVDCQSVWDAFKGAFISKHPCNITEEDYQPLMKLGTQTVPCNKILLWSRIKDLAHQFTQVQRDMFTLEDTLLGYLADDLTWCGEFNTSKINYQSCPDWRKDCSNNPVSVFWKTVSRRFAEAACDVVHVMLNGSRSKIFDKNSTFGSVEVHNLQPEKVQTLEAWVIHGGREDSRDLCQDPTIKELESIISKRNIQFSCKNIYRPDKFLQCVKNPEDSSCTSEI

HepG2 cells [6] = experiment: Lipid accumulation in HepG2 cells; format: cell-based, human; settings: 0.5 mmol/L oleate/palmitate (2:1) plus 25 μmol/L apigenin
AMPK = settings: cited from earlier work
A549 cells = experiment: Intracellular NAD+ levels in A549 cells; format: cell-based, human; settings: for Intracellular NAD+ levels over time in cells incubated in PBS: A549 cells in PBS, quercetin 50 μmol/L, apigenin 25 μmol/L; for Intracellular NAD+ levels, dose response: A549 cells, 6 h incubation
[7] = test system: C57BL/6 mice on a high-fat diet; experiment: Glucose homeostasis and liver lipid metabolism in high-fat diet obese mice; format: in vivo, mouse
SIRT1 = settings: cited from earlier work
recombinant human CD38 [8] = biological target: T3, recombinant human CD38; experiment: In vitro CD38 NAD+ase activity; format: biochemical
CD38 [9] = settings: ref Kellenberger et al. 19; cited from earlier work

IC50 [1]: 14.8 ± 2.2 µM
CD38 activity in the liver (CD38 [2]): decreased CD38 activity in the liver
Hepatic NAD+ levels (CD38 [2]): increase in hepatic NAD^+ levels
IC50 (recombinant human CD38 [5]): 12.8 ± 1.6 µM
Compound: O=c1cc(-c2ccc(O)cc2)oc2cc(O)cc(O)c12 [apigenin, 5,7-dihydroxy-2-(4-hydroxyphenyl)-4H-1-benzopyran-4-one]
Global acetylation of proteins in liver (acetyl-lysine antibody) (CD38 [2]): statistically significant decrease in global acetylation of proteins
Liver expression of CD38, SIRT1, Nampt (immunoblot) (CD38 [2]): no significant differences in the expression of CD38, SIRT1, or Nampt
Liver phosphorylation (Thr172) and total levels of AMPK (immunoblot) (CD38 [2]): did not see any changes in phosphorylation or total levels of AMPK
Total protein acetylation (HepG2 cells [3]; apigenin 25 μmol/L, 6 h): decreases total protein acetylation
Acetylation of p53 (K382) and RelA/p65 (K310) (HepG2 cells [3]; apigenin 25 M (so in the source), 4 hours, MG132 10 µM): decreased acetylation of p53 at K382 and also of RelA/p65 at K310
Intracellular NAD+ levels in CD38 knockout MEFs [4]: had no effect on NAD^+ levels
Atherosclerosis in mice (atherosclerosis in mice): ameliorate atherosclerosis in mice
Lipid accumulation (total triglycerides) in cells (HepG2 cells [6]): decreases lipid accumulation in cells
AMPK activation (AMPK): very poor AMPK activator
Intracellular NAD+ levels over time in cells incubated in PBS (A549 cells): protected against NAD^+ depletion
Intracellular NAD+ levels, dose response (A549 cells): increased NAD^+ levels in cells in a dose-dependent manner
Total triglyceride content in the liver ([7]; 100 mg/kg i.p. daily for 1 week vs control): lower triglyceride levels in the liver
Liver mRNA expression of lipid oxidation markers (RT-PCR) ([7]; 100 mg/kg i.p. daily for 1 week vs vehicle): increased expression of the enzymes MCAD and LCAD in the liver
Glucose homeostasis (glucose tolerance test, AUC) ([7]; 100 mg/kg i.p. daily for 1 week, 1.5 g/kg i.p. dextrose): improve glucose homeostasis
Food intake and body weight during treatment ([7]; 100 mg/kg i.p. daily for 7 days vs vehicle): no difference in these parameters between groups
Fasting blood glucose levels ([7]; 100 mg/kg i.p. daily, 24 h fasting, day 7): significantly lower
Blood glucose levels, ad libitum feeding ([7]; 100 mg/kg i.p. daily, after 4 days of treatment vs control): significantly lower blood glucose levels

IC50 [1]: 16.4 ± 1.8 µM
IC50 (recombinant human CD38 [8]): 13.8 ± 2.1 µM
Compound: O=c1c(O)c(-c2ccc(O)c(O)c2)oc2cc(O)cc(O)c12 [quercetin, 2-(3,4-dihydroxyphenyl)-3,5,7-trihydroxy-4H-chromen-4-one]
SIRT1 activation in vitro (SIRT1): activate SIRT1 in vitro
Intracellular NAD+ levels in CD38 knockout MEFs [4]: does not further increase NAD^+ levels in CD38 knockout MEFs
Intracellular NAD+ levels in wild-type MEFs ([4]; wild-type MEFs): promotes an increase in NAD^+ in the wild-type MEFs
Atherosclerosis in mice (atherosclerosis in mice): ameliorate atherosclerosis in mice
CD38 inhibition in vitro (CD38 [9]): inhibit CD38 in vitro
Intracellular NAD+ levels over time in cells incubated in PBS (A549 cells): NAD^+ levels were stable over time
Intracellular NAD+ levels, dose response (A549 cells): promotes an increase in intracellular NAD^+ in a dose-dependent manner
